pEC50: −log10 of the molar value. Calls of active or inactive are those of the source. No cut-off for these calls is given here.
Legend:
Rattus norvegicus [1] = organism: Rattus norvegicus; test: Positive allosteric modulation of rat cortex AMPA receptor expressed in Xenopus laevis oocytes assessed as potentiation of (S)-AMPA-induced current amplitude at 10 uM by voltage clamp technique relative to (S)-AMPA; assay type: cell-based
Summary of the method: (§1)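 Two-electrode voltage clamp at room temperature on Xenopus laevis oocytes expressing rat cortex poly(A+) mRNA, using 10 μM (S)-AMPA. Oocytes were pre-screened with 100 μM S22286, applied 45 s before, 30 s during and 30 s after AMPA; those with under 130-fold potentiation were excluded. Read-outs were drug concentrations for 2-fold or 5-fold current increase, EC50, and maximal effect as % of the AMPA current; n ≥ 3.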

Rattus norvegicus [2] = organism: Rattus norvegicus; test: Positive allosteric modulation of rat cortex AMPA receptor expressed in Xenopus laevis oocytes assessed as concentration required to 2 fold potentiation of (S)-AMPA-induced current amplitude by voltage clamp technique; assay type: cell-based; summary of the method: as §1
Rattus norvegicus [3] = organism: Rattus norvegicus; test: Positive allosteric modulation of rat brain AMPA receptor assessed as potentiation of 2 fold of (S)-AMPA-induced current amplitude by FlipR method
Summary of the method: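 Primary neuron cultures from rat embryonic cortex were stimulated with 300 μM AMPA. Membrane depolarization was read with a fluorescent membrane-potential dye in an imaging plate reader. Reported value is the drug concentration doubling the AMPA-induced fluorescence; n = 3, mean ± SEM (some n = 2).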

Rattus norvegicus [4] = organism: Rattus norvegicus; test: Positive allosteric modulation of AMPA receptor in rat hippocampal CA1 region assessed as potentiation of AMPA-induced excitatory postsynaptic field potential amplitude in CA1 region at 10 uM relative to basal value; assay type: tissue-based; details: Hippocampus
Summary of the method: (§2)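 Rat hippocampal slices were perfused with medium containing 1.2 mM Mg2+. EPSfPs were evoked in CA1 by Schaffer collateral stimulation, with compound at 10 μM. Area, amplitude and half-width were each normalized to the pre-application value (100%); n = 3.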

Rattus norvegicus [5] = organism: Rattus norvegicus; test: Positive allosteric modulation of AMPA receptor in rat hippocampal CA1 region assessed as potentiation of AMPA-induced excitatory postsynaptic field potential half-width in CA1 region at 10 uM relative to basal value; assay type: tissue-based; details: Hippocampus; summary of the method: as §2
Mus musculus [6] = test: Toxicity in mouse assessed as hypothermia at 30 mg/kg, po; assay type: organism-based; set-up: dose 30 mg/kg, route oral; details: in vivo
Summary of the method: (§3)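 Irwin test in mice: a single oral dose of 30 mg/kg, five animals per compound. Behavioural and physiological changes were recorded, including body temperature at 30 min post-dose.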

Rattus norvegicus [7] = organism: Rattus norvegicus; test: Positive allosteric modulation of AMPA receptor in rat hippocampal CA1 region assessed as potentiation of AMPA-induced excitatory postsynaptic field potential area in CA1 region at 10 uM relative to basal value; assay type: tissue-based; details: Hippocampus; summary of the method: as §2
[8] = Positive allosteric modulation of rat cortex AMPA receptor expressed in Xenopus laevis oocytes assessed as potentiation of (S)-AMPA-induced current amplitude by voltage clamp technique; assay type: cell-based; summary of the method: as §1
Rattus norvegicus [9] = organism: Rattus norvegicus; test: Positive allosteric modulation of rat cortex AMPA receptor expressed in Xenopus laevis oocytes assessed as concentration required to 5 fold potentiation of (S)-AMPA-induced current amplitude by voltage clamp technique; assay type: cell-based; summary of the method: as §1
Mus musculus [10] = test: Acute toxicity in mouse assessed as convulsion followed by apathy at 30 mg/kg, po; assay type: organism-based; set-up: dose 30 mg/kg, route oral; details: in vivo
Summary of the method: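 Irwin screen for acute neurotoxicity in mice: single oral dose of 30 mg/kg, then behavioural and physiological state recorded (convulsions, apathy, body temperature). Five animals per compound.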

Rattus norvegicus [11] = test: Positive allosteric modulation of AMPA receptor in Wistar rat dentate gyrus assessed as increase in field excitatory postsynaptic potential amplitude at 30 mg/kg, ip after 1 hr; assay type: functional, organism-based; set-up: dose 30 mg/kg
Summary of the method: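 Anesthetized Wistar rats received 30 mg/kg ip. EPSfPs were recorded in the hippocampal dentate gyrus, with amplitude averaged over four stimuli. Values were normalized to the mean response during the 1 h baseline before injection (100%). One hour after injection, LTP was induced by tetanic stimulation and EPSfPs were followed for 3 h.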

Rattus norvegicus [12] = organism: Rattus norvegicus; test: Positive allosteric modulation of AMPA receptor in Wistar rat hippocampus assessed as potentiation of (S)-AMPA-induced [3H]-NA release at 300 uM relative to (S)-AMPA
Summary of the method: (§4)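 Transverse hippocampal slices (300 μm) were loaded with [3H]noradrenaline ([…]) for 30 min at 37 °C, rinsed, then superfused with Krebs buffer, (S)-AMPA, or (S)-AMPA plus compound. Superfusate was collected in 5 min fractions and counted by scintillation. Fractional release was normalized to total radioactivity in all fractions plus tissue. Compound alone was compared with basal DMSO release, and co-application with (S)-AMPA alone (100%).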

Mus musculus [13] = test: Cognitive enhancing effect in CD-1 mouse assessed as recognition of familiar object at 0.3 to 1 mg/kg, po after 1 hr by object recognition test; assay type: functional, organism-based
Summary of the method: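 Three-session object recognition test in CD1 mice, with a 24 h interval between sessions. Dosing was oral, 1 h before each session. Read-out was a discrimination index: exploration time of the new object minus that of the familiar object in the last session. n = 13; one-way ANOVA versus control.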

Rattus norvegicus [14] = organism: Rattus norvegicus; test: Agonist activity at AMPA receptor in Wistar rat hippocampus assessed as [3H]-NA release at 300 uM relative to control; summary of the method: as §4
Mus musculus [15] = test: Toxicity in mouse assessed as hypothermia at 30 mg/kg, po after 30 mins; assay type: organism-based; set-up: dose 30 mg/kg, route oral; details: in vivo, 0.5 h; summary of the method: as §3
Rattus norvegicus [16] = test: Positive allosteric modulation of AMPA receptor in Wistar rat dentate gyrus assessed as increase in tetanus-induced field excitatory postsynaptic potential amplitude at 30 mg/kg, ip administered 1 hr prior to tetanus challenge measured after 3 hrs relative to vehicle-treated control; assay type: functional, organism-based; set-up: dose 30 mg/kg
Summary of the method: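 Anaesthetised Wistar rats, 30 mg/kg ip. Field EPSPs recorded in hippocampal dentate gyrus, each amplitude the average of four stimuli. Values normalised to the mean of the 1 h baseline before injection, taken as 100%. LTP induced by tetanic stimulation 1 h after injection, then EPSPs followed for 3 h.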

Mus musculus [17] = test: Toxicity in mouse assessed as reduction in body temperature at 30 mg/kg, ip; assay type: organism-based; set-up: dose 30 mg/kg, route intraperitoneal; details: in vivo

| SMILES | Emax (Rattus norvegicus [1]) | Activity (Rattus norvegicus [2]) | Activity (Rattus norvegicus [3]) | other results |
| --- | --- | --- | --- | --- |
| CN1C=NS(=O)(=O)c2c(Cl)sc(Cl)c21 | > 413% | 81 µM |  |  |
| O=S1(=O)N=CN(CC(F)F)c2cc(Cl)sc21 |  |  | 100 µM |  |
| CN1CNS(=O)(=O)c2sc(Cl)cc21 | > 462% | 36 µM |  |  |
| CN1C=NS(=O)(=O)c2sc(Cl)cc21 |  | > 166 µM | > 100 µM |  |
| O=S1(=O)NCN(CCCF)c2cc(Cl)sc21 | > 3780% | 12 µM | > 45.7 µM |  |
| CCCN1CNS(=O)(=O)c2sc(Cl)cc21 | 2090% | 15 µM | 25.1 µM |  |
| CC(C)N1C=NS(=O)(=O)c2sc(Cl)cc21 | > 277% | > 100 µM | > 100 µM |  |
| CCN1CNS(=O)(=O)c2c(Cl)sc(Cl)c21 | > 955% | 71 µM | > 55 µM |  |
| CCN1C=NS(=O)(=O)c2sc(Cl)cc21 | > 175% | 172 µM | > 100 µM |  |
| CCN1C=NS(=O)(=O)c2c(Cl)sc(Cl)c21 | > 1000% | 42 µM |  |  |
| O=S1(=O)NCN(CC(F)F)c2c(Cl)sc(Cl)c21 | > 227% | 235 µM | > 100 µM |  |
| O=S1(=O)N=CN(CCF)c2c(Cl)sc(Cl)c21 | > 2330% | 26.5 µM | 20.3 µM |  |
| CCCN1CNS(=O)(=O)c2c(Cl)sc(Cl)c21 | > 126% | > 300 µM | > 100 µM |  |
| CCCN1C=NS(=O)(=O)c2c(Cl)sc(Cl)c21 |  |  | > 100 µM |  |
| CN1CNS(=O)(=O)c2c(Cl)sc(Cl)c21 | 2920% | 5.4 µM |  |  |
| O=S1(=O)NCN(CC(F)F)c2cc(Cl)sc21 | 2560% | 1.6 µM | 2.9 µM | Activity (Rattus norvegicus [4]): 15.3%; Activity (Rattus norvegicus [5]): 14.3%; Activity (Mus musculus [6]): 60%; Activity (Rattus norvegicus [7]): 22.7% |
| O=S1(=O)NCN(CCF)c2c(Cl)sc(Cl)c21 | > 485% | 113 µM | > 100 µM |  |
| CCN1CNS(=O)(=O)c2sc(Cl)cc21 | 2270% | 3.6 µM |  | pEC50 [8]: 5.04; Activity (Rattus norvegicus [9]): 18.5 µM |
| O=S1(=O)NCNc2c(Cl)sc(Cl)c21 | > 973% | 72 µM | > 100 µM |  |
| O=S1(=O)NCN(CCF)c2cc(Cl)sc21 | 5600% | 2 µM | 3.32 µM | Activity (Rattus norvegicus [4]): 33.7%; Activity (Mus musculus [10]): Toxic; Activity (Rattus norvegicus [7]): 9.3% |
| O=S1(=O)N=CN(CF)c2cc(Cl)sc21 |  |  | > 100 µM |  |
| O=S1(=O)N=CN(CC(F)F)c2c(Cl)sc(Cl)c21 |  |  | > 100 µM |  |
| O=S1(=O)N=CNc2c(Cl)sc(Cl)c21 |  | > 100 µM |  |  |
| CCN1CNS(=O)(=O)c2cc(Cl)sc21 | 2830% | 4.4 µM | 10.4 µM | Activity (Rattus norvegicus [11]): Active; pEC50 [8]: 4.96; Activity (Rattus norvegicus [12]): 281%; Activity (Mus musculus [13]): Active; Activity (Rattus norvegicus [4]): 3.7%; Activity (Rattus norvegicus [9]): 24 µM; Activity (Rattus norvegicus [5]): 11.7%; Activity (Rattus norvegicus [14]): 34%; Activity (Mus musculus [15]): Non-toxic; Activity (Rattus norvegicus [16]): Active; Activity (Rattus norvegicus [7]): 18.3% |
| O=S1(=O)NCNc2cc(Cl)sc21 | 253% | 216 µM | > 100 µM |  |
| CC(C)N1CNS(=O)(=O)c2sc(Cl)cc21 | 217% | 4.2 µM | 9.55 µM |  |
| O=S1(=O)N=CN(CCF)c2cc(Cl)sc21 | 204% | > 300 µM | > 100 µM |  |
| CCN1C=NS(=O)(=O)c2cc(Cl)sc21 |  |  | > 100 µM |  |
| O=S1(=O)N=CN(CCCF)c2cc(Cl)sc21 | 107% | > 300 µM | 100 µM |  |
| CCCN1C=NS(=O)(=O)c2sc(Cl)cc21 | 2070% |  | > 100 µM | T (Mus musculus [17]): 4.6 °C |
